The values below come from ChEMBL document CHEMBL4177753, “Structural Modification of Natural Product Ganomycin I Leading to Discovery of a α-Glucosidase and HMG-CoA Reductase Dual Inhibitor Improving Obesity and Metabolic Dysfunction in Vivo” (J Med Chem, 2018).

Each structure is given as a SMILES string. The source made the active and inactive calls. No cut-off for these calls is given here.

Data set [1] concerns Mus musculus. As to the kind of experiment: Toxicity in C57BL/6J mouse assessed as effect on body weight at 30 mg/kg administered daily via oral gavage for 3 months. In kind it is organism-based. As to conditions: in vivo. In short, it runs like this: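 Long-term safety study in C57BL/6J mice, 20 male and 20 female, sorted by gender, blood glucose and body weight into four groups (n = 10 each). Treated groups of each sex got 30.0 mg/kg daily by oral gavage in soybean vehicle. Vehicle groups got an equal volume of soybean. Dosing ran three months, with behavior, survival, body weight, blood glucose, liver function and organ coefficients recorded.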

Data set [2] concerns Mus musculus. As to the kind of experiment: Hypolipidemic activity in ob/ob mouse assessed as decrease in liver total cholesterol levels at 0.3 to 3 mg/kg administered daily via oral gavage for 31 days. It is filed as functional, organism-based.
For another data set, the system named is Alphaproteobacteria. As to the kind of experiment: Decrease in Alphaproteobacteria levels in cecum of ob/ob mouse at 1 to 3 mg/kg administered daily via oral gavage for 31 days by 16S rRNA gene high-throughput sequencing method. It is filed as functional, organism-based. The essentials:
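Male ob/ob mice dosed daily by gavage at 1.0 or 3.0 mg/kg, compared with vehicle group. DNA extracted from about 150 mg caecum contents. 16S rRNA V3–V4 region amplified and sequenced on Illumina HiSeq PE250. Community compared by NMDS/MRPP; discriminant taxa identified by LEfSe.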

Take `CC(C)=CCC/C(C)=C/CCC1=C[C@H](c2ccc(C(C)(C)C)cc2)OC1=O`: the Activity result in the data set on Mus musculus [1] is given as “Non-Toxic”. Besides, the outcome in the data set on Mus musculus [2] and in the data set with Alphaproteobacteria was Active.
